Only some compounds are listed: those with a hit (about 3.7% of all), similar ones and a draw of the others.
ROMK primary = ROMK potassium channel modulators, primary screen, cell-based, thallium flux, MLSMR library; Tet-inducible ROMK, thallium flux fluorescence; actives lie on both sides; B-score at 10 µM; 130,000 tested, 2% active; AID 1918, 2009;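 active means signal ratio slope over the read window, or its plate-corrected B-score, at least 3 SD from the plate mean, either direction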;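 further: B-score of the F/F0 ratio slope over 7 to 12 s after thallium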
Mdm2 ligase inh = MDM2-luciferase reporter signal enhancers, primary screen, MDM2 E3 ligase inhibitor project, cell-based, luminescence, 1536-well. 210,000 tested, 0.11% active. cell-based MDM2 ubiquitination luciferase reporter, 2 h; 0 = plate control, 100 = twice control, blank-subtracted. signal enhancement, % at 5 µM;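 active means signal enhancement of 30% or more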;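 further: luminescence tracks abundance of the self-degrading MDM2-luciferase fusion protein; higher signal means inhibition of MDM2 E3 ligase activity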
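system = mammalian cells stably expressing self-ubiquitinating, self-degrading MDM2 E3–luciferase fusion | quantity = 2000 cells per well seeded | incubation = 4 h cell settling then 2 h compound exposure, 37 °C | signal = SteadyLite luminescence, 15 min reagent step | benchmarks = plate control and blank wells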
Arbovirus inh = antivirals against arbovirus infection, primary screen, cell-based, full library, 10K replicate subset; 200,000 tested, 0.37% active; arbovirus infection cell-based antiviral screen; AID 1251, 2008; inhibition, % at 10 µM; in the data active means inhibition above about 30%
PKD1 kinase inh = inhibitors of human PKD1 kinase, biochemical, fluorescence polarization | Serine/threonine-protein kinase D1 (Homo sapiens), Q15139 | PKD1 kinase fluorescence polarization assay | inhibition, % (test concentration not listed) | 200,000 tested, 0.056% active; in the data active means inhibition above about 50%
Target sequence (Q15139 whole entry, looked up): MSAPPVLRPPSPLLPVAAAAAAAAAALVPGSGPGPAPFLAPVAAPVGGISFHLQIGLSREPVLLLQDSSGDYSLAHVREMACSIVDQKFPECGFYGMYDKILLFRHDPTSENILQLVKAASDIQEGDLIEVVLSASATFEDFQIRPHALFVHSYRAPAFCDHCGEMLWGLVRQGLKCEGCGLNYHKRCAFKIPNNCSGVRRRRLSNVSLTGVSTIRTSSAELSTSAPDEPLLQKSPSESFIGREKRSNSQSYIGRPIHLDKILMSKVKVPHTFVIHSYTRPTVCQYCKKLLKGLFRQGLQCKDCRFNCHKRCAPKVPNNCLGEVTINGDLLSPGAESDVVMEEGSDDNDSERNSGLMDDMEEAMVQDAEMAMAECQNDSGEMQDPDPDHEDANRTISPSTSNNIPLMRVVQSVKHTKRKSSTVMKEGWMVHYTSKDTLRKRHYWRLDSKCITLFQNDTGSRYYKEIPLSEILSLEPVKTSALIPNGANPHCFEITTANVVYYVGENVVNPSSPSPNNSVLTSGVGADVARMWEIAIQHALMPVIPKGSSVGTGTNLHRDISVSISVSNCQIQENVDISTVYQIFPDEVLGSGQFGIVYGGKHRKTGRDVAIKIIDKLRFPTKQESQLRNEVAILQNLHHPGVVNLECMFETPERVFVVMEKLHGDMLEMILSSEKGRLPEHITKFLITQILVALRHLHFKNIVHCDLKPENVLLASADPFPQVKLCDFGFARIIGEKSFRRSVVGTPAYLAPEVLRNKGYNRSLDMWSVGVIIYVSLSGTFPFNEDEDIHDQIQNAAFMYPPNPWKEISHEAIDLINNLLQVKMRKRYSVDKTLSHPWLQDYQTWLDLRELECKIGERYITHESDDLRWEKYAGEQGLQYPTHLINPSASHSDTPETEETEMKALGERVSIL
m-calpain inh = inhibitors of pig calpain II, primary screen, biochemical, fluorogenic peptide substrate, 1536-well. 220,000 tested, 0.37% active. purified calpain II, 30 min. inhibition, % at 16 µM;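 active means inhibition above about 50%, limit read from the data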
Cl transport mod = KCC2 cotransporter modulators, thallium flux, primary screen, cell-based, HEK293 KCC2, FluoZin-2 fluorescence, MLSMR; Solute carrier family 12 member 5 (Homo sapiens), Q9H2X9; KCC2 cells, thallium flux FluoZin-2 fluorescence; B-score of Tl+ flux slope (higher = more flux/activation; lower = inhibition) at 10 µM; 190,000 tested, 2.2% active; AID 1456, 2008;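 active means thallium flux slope and its plate-corrected score both differing from the plate sample mean at a set confidence after two filtering rounds, in either direction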;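 further: slope of fluorescence scaled to starting intensity during 10 to 20 s after thallium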
KCC2 secondary = KCC2 modulators in sodium-free buffer, confirmation, cell-based, HEK293 KCC2, thallium flux, secondary assay | shares compounds with Cl transport mod | normalised thallium flux (F/F0 slope) at 10 µM | FluoZin2 fluorescence; active compounds read high | AID 1713, 2009 | 3,700 tested, 15% active;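 active means thallium flux slope above the same plate's solvent-only control mean plus 3 SD; inconclusive means the two replicate wells disagree; inactive means no significant difference from solvent-only control wells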
KCC2 bumet counter = thallium flux persisting under bumetanide in KCC2 cells, confirmation, counter-screen for KCC2 modulator project, cell-based, HEK293 KCC2, FluoZin2, secondary assay 3; HEK293-KCC2 + bumetanide/ouabain; active compounds read high; shares compounds with Cl transport mod; normalized thallium flux at 10 µM; 3,700 tested, 49% active;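 active means thallium entry rate above the same plate's blocked-transporter control wells by more than 3 SD; inconclusive means the two repeat wells disagree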;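 further: raw slope of fluorescence over initial fluorescence between 10 and 20 s after thallium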
KCC2 sec2 = KCC2 modulators without ouabain present, confirmation, cell-based, HEK293 KCC2, thallium flux, FluoZin2, secondary assay 2. shares compounds with Cl transport mod. thallium flux FluoZin2 fluorescence; actives lie on both sides; F/F0 rise rate, 10–20 s post-thallium. normalized thallium flux at 10 µM. 3,700 tested, 23% active. AID 1715, 2009;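 active means thallium flux slope more than 3 SD above or below the plate's solvent-only control mean, mostly below; inconclusive means the two repeat wells disagreed; inactive means no significant shift from solvent-only controls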
HEK counter1 = thallium flux modulation in parental HEK cells, confirmation, counter-screen for KCC2 modulator project, cell-based, counterscreen 1; shares compounds with Cl transport mod; 3,700 tested, 46% active; AID 1716, 2009; HEK293 parental cells, thallium flux FluoZin2, ouabain; baseline-ratio fluorescence slope, 10–20 s after thallium; thallium flux rate (normalised fluorescence) at 10 µM;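 active means thallium flux rate significantly above the same plate's solvent-only control wells, beyond their mean plus 3 SD; inconclusive means the two replicate wells gave conflicting results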
KCC2 retest ouab = KCC2 inhibitors and activators, ouabain retest, confirmation, HEK-KCC2 cells | shares compounds with Cl transport mod | HEK293-KCC2, thallium flux FluoZin2 fluorescence; bidirectional: low = inhibitor, high = activator | raw Tl+ flux slope (below DMSO = inhibition, above = activation) at 10 µM | 3,700 tested, 48% active;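 active means thallium flux slope beyond 3 SD from same-plate DMSO control mean in most replicates, usually higher, sometimes lower; inconclusive means repeat tests gave conflicting results; inactive means no significant difference from controls in most replicates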;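 further: slope of initial-normalized fluorescence between seconds 10 and 20 after thallium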
HEK counter2 = native HEK Tl+ uptake effects, second counter-screen – HEK cells, counterscreen 2, counter-screen for KCC2 modulator project, confirmation | shares compounds with Cl transport mod | 3,700 tested, 33% active | HEK293 parental, thallium flux FluoZin-2 fluorescence slope | AID 1718, 2009 | thallium flux slope at 10 µM;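 active means thallium flux slope above the same plate's solvent-control mean plus 3 SD in both duplicate wells; inconclusive means duplicate wells that disagreed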;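 further: run without ouabain in cells lacking the KCC2 cotransporter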
Numbers stand for hits; . = inactive; ? = inconclusive; / = no result given.

SMILES | ROMK primary | Mdm2 ligase inh | Arbovirus inh | PKD1 kinase inh | m-calpain inh | Cl transport mod | KCC2 secondary | KCC2 bumet counter | KCC2 sec2 | HEK counter1 | KCC2 retest ouab | HEK counter2
O=[N+]([O-])[N-][n+]1cnn(Cc2ccccc2)c1 | . | . | . | . | . | . | / | / | / | / | / | /
CCCC(=O)Nc1cc(C(=O)N2CCC3(CC2)OCCO3)ccc1S(=O)(=O)c1ccc(C)cc1 | / | . | . | . | . | -5.15 | . | . | . | . | . | .
Cc1cccc(C)c1NC(=O)CN(C)CC(=O)Nc1ccc(C#N)c(Cl)c1 | / | . | . | . | . | . | / | / | / | / | / | /
O=C(C1CCN(c2nc3ccc(Br)cc3s2)CC1)N1CCC2(CC1)OCCO2 | / | . | . | . | . | -5.07 | . | . | 0.0272 | . | 0.0187 | .
CCCCCCNc1nc(OC)nc(N2CC3CC(C2)c2cccc(=O)n2C3)n1 (configuration not stated) | . | . | . | . | . | . | / | / | / | / | / | /
O=c1[nH]c(=S)[nH]c(O)c1N=Nc1ccc(SC(F)F)cc1 | / | . | / | / | . | 41.9 | . | 0.0718 | ? | 0.0408 | 0.0874 | 0.0122
Clc1ccc(COC(Cn2ccnc2)c2ccc(Cl)cc2Cl)c(Cl)c1 (configuration not stated) | / | / | . | . | 58.4 | . | / | / | / | / | / | /
CCOC(=O)C1C(=O)NC23CCCC2C1c1ccccc1O3 (configuration not stated) | . | . | . | . | . | / | / | / | / | / | / | /
C[C@@H]1C[C@H]2OC(=O)C3(CO3)[C@H]2[C@H](O)[C@]2(C)C(=O)C3OC3[C@@H]12 (some centres not stated) | / | . | / | / | . | . | / | / | / | / | / | /
Cc1nn(Cc2ccccc2Cl)c(C)c1C(=O)OCC(=O)N1CC(C)OC(C)C1 (configuration not stated) | / | . | . | . | . | . | / | / | / | / | / | /
Cc1cc(NC(=O)CCC(=O)N2CCC3(CC2)OCCO3)no1 | . | . | . | . | . | . | / | / | / | / | / | /
COc1ccc(CN2CCN(Cc3ccccc3)CC2)c(OC)c1 | . | . | . | . | . | 5.37 | . | . | . | . | . | .
O=C(COc1ccc(Cl)cc1)N1CCN(Cc2ccccc2)CC1 | . | . | . | . | . | / | ? | . | . | . | 0.0254 | .
CC(C)NS(=O)(=O)c1ccc(OCC(=O)N2CCN(Cc3ccccc3)CC2)cc1 | . | / | / | . | / | . | / | / | / | / | / | /
O=C(c1cc2c(s1)-c1ccccc1OC2)N1CCC2(CC1)OCCO2 | . | . | . | . | . | -4.06 | . | . | 0.026 | . | ? | .
O=C1NC(=O)C2(Cc3c(nc4ccccn4c3=O)N3CCCCCC32)C(=O)N1Cc1ccccc1 (configuration not stated) | . | . | . | . | . | -3.95 | . | . | ? | 0.00513 | 0.0163 | .
COc1ccc(CN2CCN(C(=O)Cc3ccccc3)CC2)c(OC)c1 | . | . | . | . | . | . | / | / | / | / | / | /
O=C1NC(=O)C2(Cc3ccccc3N3CCCC32)C(=O)N1Cc1ccccc1 (configuration not stated) | / | . | . | . | . | . | / | / | / | / | / | /
CC(=O)Nc1cc(C(=O)N2CCC3(CC2)OCCO3)ccc1S(=O)(=O)c1ccc(Cl)cc1 | . | . | . | . | . | -6.36 | . | . | . | . | . | .
CCOC(=O)C(O)(c1ccc(NC(=S)NC(=O)c2ccc(Cl)cc2Cl)c(C)c1)C(F)(F)F (configuration not stated) | / | . | . | . | . | 5.45 | . | 0.0291 | . | 0.0138 | 0.0292 | 0.0157
CC(O)(CS(=O)(=O)c1ccc(F)cc1)C(=O)Nc1ccc(C#N)c(C(F)(F)F)c1 (configuration not stated) | / | / | . | / | . | . | / | / | / | / | / | /
CCOP(=O)(OCC)Oc1cc(C)c(N(C)C)c(C)c1 | / | . | / | / | . | . | / | / | / | / | / | /
CC(=O)Nc1cc(C(=O)N2CCC3(CC2)OCCO3)ccc1S(=O)(=O)c1ccc(C)cc1 | . | . | . | . | . | / | / | / | / | / | / | /
COc1cc(/C=C/C(=O)c2c(O)n(CCc3ccccc3)c(=O)[nH]c2=O)ccc1O | / | . | 46.2 | . | . | -6.38 | ? | -0.00962 | . | 0.00126 | 0.00397 | ?
Cc1ccc(S(=O)(=O)Nc2cc(C(=O)N3CCC4(CC3)OCCO4)ccc2N2CCCCC2)cc1 | . | . | . | . | . | / | / | / | / | / | / | /
SMILES | ROMK primary | Mdm2 ligase inh | Arbovirus inh | PKD1 kinase inh | m-calpain inh | Cl transport mod | KCC2 secondary | KCC2 bumet counter | KCC2 sec2 | HEK counter1 | KCC2 retest ouab | HEK counter2
CC(C)c1ccc(N=Nc2c(O)[nH]c(=O)[nH]c2=O)cc1 | / | . | / | / | . | . | / | / | / | / | / | /
N=c1c[n+](C2CCCCC2)[n-]o1 | . | . | . | . | . | . | / | / | / | / | / | /
C=C1C(=O)O[C@@H]2C[C@@H](C)[C@@H]3C=CC(=O)[C@@]3(C)[C@@H](O)[C@H]12 | / | 53.0 | / | / | . | . | / | / | / | / | / | /
Cc1cnn(C2CCN(C)CC2)c1N | / | . | . | . | . | . | / | / | / | / | / | /
C1=C(c2ccccc2)CCNC1 | / | . | / | / | . | . | / | / | / | / | / | /
CCOC(=O)C1CCCN(c2ccc([N+](=O)[O-])c3nonc23)C1 (configuration not stated) | / | . | . | . | 59.8 | . | / | / | / | / | / | /
CC(C)CCP(=O)(O)c1ccccc1 | . | . | . | . | . | 8.33 | . | . | . | . | . | .

Bioassay records as filed in PubChem BioAssay.
